# UCH37 inh: human UCH37 deubiquitinating enzyme inhibition | purified proteasome/UCH37, Ub-AMC cleavage fluorescence | inhibition, % (no concentration beside the values) | 330,000 compounds, 0.33% hits | AID 588478;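 active means mean inhibition over replicate wells above about 20%, limit read from the data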;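 further: 0% = compound-free wells with enzyme and 100% = wells lacking proteasome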
#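 Signal – fluorescence, ex 355 nm, em 460 nm · System – Proteasome-bound UCH37 · Input – 0.15 nM proteasome as dispensed · Timing – 30 min preincubation with enzyme, 25 min cleavage at room temperature · Read-out basis – percent inhibition of cleavage signal versus uninhibited and no-proteasome wells · Medium – Tris-HCl pH 7.4 with ATP-MgCl2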
# ALR inh: blocks human ALR sulfhydryl oxidase activity. P55789. purified ALR, DTT oxidation, H2O2 HRP-luminol luminescence. inhibition, % (concentration not given with the values). 290,000 compounds, 3.8% hits;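 active means mean replicate inhibition above about 79%, with every replicate also reaching it, limit read from the data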
# PfM18AAP inh: PfM18AAP enzyme inhibition | recombinant PfM18AAP, H-Glu-NHMec fluorogenic cleavage | inhibition, % at 7.35 µM | 290,000 compounds, 1.2% hits | AID 1822;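 active means inhibition above the campaign mean inhibition over all tested compounds plus 3 SD, cut at about 28% in these data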;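 further: 0% = plate median of test compound wells and 100% = 2 mM ZnCl2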
# FAS TE block: FAS thioesterase (human) inhibition; 360,000 compounds, 0.67% hits; P49327; inhibition, % at 15 µM; recombinant FAS-TE, OMFH fluorogenic substrate, fluorescence endpoint;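 active means compounds whose normalised, plate-corrected inhibition of enzyme fluorescence in the single-dose primary screen is 50% or more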;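 further: 0% = DMSO with enzyme and 100% = substrate without enzyme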
# Rtt109 HAT inh: C. albicans Rtt109 histone acetyltransferase inhibition. inhibition, % at 34.9 µM. purified Rtt109/Vps75, ThioGlo CoA-SH fluorescence, 4 h. 330,000 compounds, 0.16% hits;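 active means inhibition of at least 50% in every replicate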
# Target sequence (Q5AAJ8 whole entry, looked up): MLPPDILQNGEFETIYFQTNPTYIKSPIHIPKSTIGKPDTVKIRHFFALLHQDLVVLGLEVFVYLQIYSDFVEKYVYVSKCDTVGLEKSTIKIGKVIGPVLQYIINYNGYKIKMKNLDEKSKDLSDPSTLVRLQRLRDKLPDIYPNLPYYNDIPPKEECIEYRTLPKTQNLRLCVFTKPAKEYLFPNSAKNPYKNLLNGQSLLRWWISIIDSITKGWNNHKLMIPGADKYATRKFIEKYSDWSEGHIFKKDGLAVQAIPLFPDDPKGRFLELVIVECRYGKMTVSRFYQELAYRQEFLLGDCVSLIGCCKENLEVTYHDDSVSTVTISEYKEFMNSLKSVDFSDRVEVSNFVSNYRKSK
# HDAC3 inhib: human HDAC3 inhibition; O15379; recombinant HDAC3, fluorogenic peptide/trypsin coupled, fluorescence; inhibition, % at 8.3 µM; 320,000 compounds, 0.15% hits; AID 2718; in the data active means inhibition above about 26%, passing the limit was not always enough
# Active calls of the source: *; nt = no result given. An excerpt weighted towards active compounds, which were near 4.6% of everything screened.
SMILES,UCH37 inh,ALR inh,PfM18AAP inh,FAS TE block,Rtt109 HAT inh,HDAC3 inhib
CC(=NNC(=O)c1ccc(-c2ccccc2)cc1)c1ccco1,-5,nt,nt,nt,nt,nt
CC1=CC(C)(C)N(C(=O)c2ccc(F)cc2)c2cc3c(cc21)OCO3,4,98*,-14,26,7,8
COc1ccc(C=NNC(=S)Nc2ccccc2)cc1COc1ccccc1F,2,nt,nt,nt,nt,nt
CCn1c(SCC(=O)NN=Cc2ccccc2OCC(=O)O)nnc1-c1ccc(Cl)cc1,4,nt,nt,nt,nt,nt
COc1ccc(-c2nc(CS(=O)CC(=O)NCc3ccc(F)cc3)c(C)o2)cc1 (centres undefined),-2,99*,-11,-2,2,-2
CC(C)C1N=C(c2ccc3c(c2)OCO3)CC(c2ccccc2O)N1 (centres undefined),1,20,2,11,-5,4
Cc1cccc(N/C=C/C(=O)c2ccc(Cl)cc2)c1,1,-9,-11,8,-13,-1
COc1ccc(CC(=O)ON=C(N)c2ccc(Br)cc2)cc1OC,0,nt,nt,nt,nt,nt
COc1cccc(C2C(C(=O)Nc3ccccc3)=C(C)N=c3s/c(=C/c4ccc(OCC(=O)O)cc4)c(=O)n32)c1 (centres undefined),nt,97*,7,-3,3,5
Cc1nc(Cl)cc(N/N=C/c2ccc(O)cc2O)n1,nt,57,31*,1,1,8
CCc1nnc(N2C(=O)c3ccc(Oc4ccc([N+](=O)[O-])cc4)cc3C2=O)s1,0,93*,1,-3,4,3
CN(C)c1ccc(/C=N/NC(=O)CNC(=O)c2ccc3c(c2)OCCO3)cc1,nt,98*,5,-9,-5,-28
O=C(NC(C(=O)NN=Cc1ccccc1)c1n[nH]c(=O)c2ccccc12)c1ccccc1 (centres undefined),2,nt,nt,nt,nt,nt
Cc1nnc(N2CCN(Cc3ccccc3)CC2)[nH]c1=O,3,99*,-10,-3,-9,-4
Cc1ccc(-c2nc3ccccc3nc2NN)cc1,nt,-1,31*,2,1,-6
COc1ccc(Nc2ccc(Cl)cc2)c(C(=O)O)c1,6,99*,-3,11,-1,0
CCn1c(CNc2ccc(C)cc2)nnc1SCC(=O)NCc1ccccc1,5,86*,3,-4,-6,3
COc1ccc(C(=O)NN=Cc2ccc(OC)c(COc3ccc(F)cc3)c2)cc1,-3,nt,nt,nt,nt,nt
COc1ccc(Cl)cc1CN1CCN(c2nc(C)cc(C)c2C#N)CC1,-3,-4,-6,16,-18,6
CCC(=C(c1ccc(O)cc1)c1ccc(OCCN(C)C)cc1)c1ccccc1,nt,nt,nt,-6,nt,nt
N#C/C(=C\c1ccco1)C(=O)Nn1cnnc1,17,nt,32*,-6,6,2
O=C(CCN1CCN(C(c2ccccc2)c2ccccc2)CC1)NN=Cc1ccc(O)cc1O,-4,nt,nt,nt,nt,nt
CCC(=NNc1ccc([N+](=O)[O-])cc1)c1ccccc1,-3,nt,nt,nt,nt,nt
Cc1ccc(C=Nn2cc(-c3ccccc3)[nH]c2=S)s1,3,nt,nt,nt,nt,nt
Oc1cc(-n2cccn2)c(O)cc1-n1cccn1,-2,54,85*,0,0,1
SMILES,UCH37 inh,ALR inh,PfM18AAP inh,FAS TE block,Rtt109 HAT inh,HDAC3 inhib
N#C/C(=C\c1ccccc1)C(=O)Nc1cccnc1,3,nt,2,1,-3,-6
CC1(C)CC2CC(C)(CN2C(=O)COC(=O)c2ccc(NC(=O)CC#N)cc2)C1 (centres undefined),1,98*,nt,0,15,-5
S=c1[nH]nc(C2CCCCC2)n1/N=C/c1cccs1,nt,96*,17,1,3,14
CCn1c(=O)n(CC(=O)Nc2cc(OC)ccc2OC)c(=O)c2ccccc21,1,99*,3,-3,-4,2
Cc1oc(-c2ccccc2Cl)nc1CS(=O)(=O)CC(=O)NC1CCCC1,1,98*,1,-4,-8,nt
CCOC(=O)c1c(NC(=O)/C=C/C(=O)O)sc(C)c1-c1ccc(C(C)(C)C)cc1,16,97*,-5,30,6,17
Cn1nc(SCC(=O)O)sc1=S,0,-6,5,-6,3,5
O=C(NN=Cc1cc([N+](=O)[O-])cc(Br)c1O)C12CC3CCC(CC(C3)C1)C2,7,nt,nt,nt,nt,nt
O=C1C(Cl)=C(NCC2CCCO2)C(=O)N1C1CCCCC1 (centres undefined),2,98*,5,0,4,3

# Screening data (PubChem)
